Assay results: ChEMBL document CHEMBL4033789, “Discovery of a New Four-Leaf Clover-Like Ligand as a Potent c-MYC Transcription Inhibitor Specifically Targeting the Promoter G-Quadruplex” (J Med Chem, 2018)
The source made the active and inactive calls. The calls are words filed in the database; no cut-off is given here.

Legend:
SiHa [1] = assay: Induction of cell cycle arrest in human SiHa cells assessed as accumulation at G0/G1 phase up to 5 uM after 12 hrs by propidium iodide-staining based FACS analysis (reference value: 61%); format: functional
Procedure, shortened: (§1)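 SiHa cells treated 12 h, fixed in 70% ethanol at 4 °C overnight, stained with 50 µg/mL PI plus 75 KU/mL RNase A in PBS for 30 min in the dark at room temperature; flow cytometry, 1.6×10^4 events per sample, cell cycle distribution analyzed.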

[2] = Binding affinity to KRAS promoter G-quadruplex DNA (unknown origin) after 1 min by fluorescence titration method; format: ADME
Procedure, shortened: (§2)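 Oligonucleotide stock added stepwise to fixed-concentration compound in 10 mM Tris-HCl pH 7.2, 100 mM KCl; equilibrated ≥1 min after each addition, emission read with excitation at 350 nm. KD from fitting titration data to the Benesi–Hildebrand equation; 1:1 stoichiometry checked by Job plot.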

Mus musculus [3] = assay: Toxicity in nude BALB/c mouse xenografted with human SiHa cells assessed as viscera weight reduction at 5 to 20 mg/kg, ip administered every other day for 24 days; format: organism-based; conditions: in vivo, 576 h
Procedure, shortened: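 BALB/c nude mice, 5 weeks old, implanted subcutaneously in right flank with 1×10^7 SiHa cells; at ~50 mm3 tumor, 10 per group dosed ip every other day for 24 days, saline control; body weight measured daily, viscera weighed at sacrifice; mean ± SEM, Student's t test versus saline.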

SiHa [4] = assay: Induction of apoptosis in human SiHa cells after 24 hrs by Annexin V-FITC/propidium iodide-staining based flow cytometric analysis; format: functional, cell-based
Mus musculus [5] = assay: In vivo stabilization of c-Myc G-quadruplex DNA in human SiHa cells xenografted in nude BALB/c mouse assessed as decrease in c-Myc expression at 20 mg/kg, ip administered every other day for 24 days by immunohistochemistry; format: functional, organism-based
[6] = Stabilization of KRAS G-quadruplex DNA in human SiHa cells assessed as effect on […] mRNA level at 1.25 to 5 uM fter 6 hrs by RT-PCR method; format: ADME, cell-based
Procedure, shortened: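 SiHa cells (2.0×10^5 per well) treated 6 h; total RNA (2 µg) reverse-transcribed with oligo dT18 and M-MLV at 42 °C for 1 h, 85 °C for 5 min; PCR: 95 °C 5 min, then 30 cycles of 95 °C 30 s, 58 °C 30 s, 72 °C 40 s; products checked on agarose gel.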

[7] = Stabilization of KRAS promoter G-quadruplex DNA (unknown origin) assessed as effect on melting temperature at 15 uM by circular dichroism spectroscopic assay; format: ADME
Procedure, shortened: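 G-quadruplex at 3 µM, with or without 15 µM compound, in 10 mM Tris-HCl pH 7.2 containing 2 mM KCl; CD recorded every 5 °C from 25 to 95 °C at a heating rate of 1 °C/min.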

[8] = Binding affinity to up to 1 uM c-MYC promoter G-quadruplex pu22 DNA (unknown origin) after 1 min by fluorescence titration method; procedure, shortened: as §2
SiHa [9] = assay: Cytotoxicity against human SiHa cells assessed as cell growth inhibition at 1.2 to 3 uM after 130 hrs by RTCA assay; format: functional, cell-based
Procedure, shortened: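 Cells seeded at 2000 per well on impedance plates, settled 20 min at room temperature, profiled 24 h; medium then replaced with compound-containing medium and cells monitored to 130 h total. Cell index normalized to 1.0 at the time point just before compound addition.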

[10] = Stabilization of RET G-quadruplex DNA in human SiHa cells assessed as effect on RET mRNA level at 1.25 to 5 uM fter 6 hrs by RT-PCR method; format: ADME, cell-based
Procedure, shortened: (§3)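 SiHa cells (2.0×10^5) dosed 6 h; total RNA reverse-transcribed with oligo dT18 primer and M-MLV (42 °C 1 h, 85 °C 5 min); PCR 95 °C 5 min then 30 cycles (95 °C 30 s, 58 °C 30 s, 72 °C 40 s); products checked on agarose gel.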

SiHa [11] = assay: Induction of apoptosis in human SiHa cells assessed as early apoptotic cells at 5 uM after 24 hrs by Annexin V-FITC/propidium iodide-staining based flow cytometric analysis; format: functional
SiHa [12] = assay: Antitumor activity against human SiHa cells xenografted in nude BALB/c mouse assessed as tumor growth inhibition at 5 to 20 mg,kg, ip administered every other day for 24 days; format: functional, organism-based; conditions: TDE = time-dependent effect
Procedure, shortened: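 BALB/c nude mice (5 weeks old) given 1×10^7 SiHa cells subcutaneously in right flank; at ~50 mm3 tumor volume, randomized (10 per group) and dosed intraperitoneally every other day for 24 days; controls got equal-volume saline. Caliper volume as 1/2 × length × width2; tumors weighed at end; inhibition rate = (1 − mean treated tumor weight/mean control tumor weight) × 100%.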

[13] = Binding affinity to 1 uM VEGF promoter G-quadruplex DNA (unknown origin) at 1 uM after 1 min by fluorescence spectroscopic analysis; format: ADME
Procedure, shortened: (§4)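 Fluorescence emission spectra of 1 µM compound mixed with 1 µM pre-annealed oligonucleotide (G-quadruplexes folded in 100 mM KCl by heating to 95 °C for 5 min, slow cooling), in Tris-HCl buffer.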

SiHa [14] = assay: Antiproliferative activity against human SiHa cells assessed as reduction in colony formation at 0.5 uM measured on day 8 by crystal violet-staining based assay; format: functional, cell-based
Procedure, shortened: (§5)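 Cells seeded at 300 per well in six-well plates, exposed to compound at 37 °C, 5% CO2, with drug-containing medium replaced every 2 days; after 8 days of culture, colonies fixed with methanol and stained with crystal violet.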

SiHa [15] = assay: Induction of cell cycle arrest in human SiHa cells assessed as downregulation of CDK6 protein levels after 24 hrs by Western blot analysis; format: functional, cell-based
Procedure, shortened: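 SiHa cells (2.0×10^5 per well) treated 24 h, lysed at 4 °C for 30 min, supernatant cleared at 15,000 rpm; protein measured by BCA, 30 µg resolved on 10% SDS-PAGE, transferred to nitrocellulose, blocked in 5% milk/TBS-Tween 1 h, primary antibodies overnight at 4 °C, HRP secondaries 2 h at room temperature.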

SiHa [16] = assay: Induction of cell cycle arrest in human SiHa cells assessed as accumulation at G0/G1 phase after 12 hrs by propidium iodide-staining based FACS analysis; format: functional; procedure, shortened: as §1
Homo sapiens = species on record: Homo sapiens; assay: Stabilization of c-Myc promoter G-quadruplex DNA in human Raji cells assessed as downregulation of exon 1 transcriptional level after 6 hrs by RT-PCR analysis; format: cell-based
Procedure, shortened: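 RAJI and CA46 cells treated 6 h over a concentration range; total RNA reverse-transcribed (oligo dT18, M-MLV, 42 °C 1 h then 85 °C 5 min); exon 1 and exon 2 amplified by real-time PCR with exon-specific primers, products run on 1% agarose gel; three repeats.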

Mus musculus [17] = assay: Toxicity in nude BALB/c mouse xenografted with human SiHa cells assessed as signs of pain at 5 to 20 mg/kg, ip administered every other day for 24 days; format: organism-based; conditions: in vivo, 576 h
[18] = Binding affinity to 1 uM C-KIT1 promoter G-quadruplex DNA (unknown origin) at 1 uM after 1 min by fluorescence spectroscopic analysis; format: ADME; procedure, shortened: as §4
[19] = Stabilization of VEGF G-quadruplex DNA in human SiHa cells assessed as effect on VEGF mRNA level at 1.25 to 5 uM fter 6 hrs by RT-PCR method; format: ADME, cell-based; procedure, shortened: as §3
BJ = assay: Antiproliferative activity against human BJ cells assessed as reduction in colony formation at 0.5 uM measured on day 8 by crystal violet-staining based assay; format: cell-based; procedure, shortened: as §5

CCn1c2ccccc2c2cc(-c3nc(-c4ccc(N5CCN(C)CC5)cc4)c(-c4ccc(N5CCN(C)CC5)cc4)n3-c3ccc(OC)cc3)ccc21
Activity (SiHa [1]): 70%
Kd [2]: 1000 nM
Activity (Mus musculus [3]): Non-Toxic
Activity (SiHa [4]): Dose-dependent effect
Activity (Mus musculus [5]): Active
Activity [6]: Not Active
Activity [7]: Not Active
Kd [8]: 100 nM
growth inhibition (GI) (SiHa [9]): Active
Activity [10]: Not Active
Activity (SiHa [11]): 22%
TGI (SiHa [12]): Tde
Activity [13]: Not Active
Activity (SiHa [14]): Active
Activity (SiHa [15]): Dose-dependent effect
Activity (SiHa [16]): Dose-dependent effect
Activity (Homo sapiens): Dose-dependent effect
Activity (Mus musculus [17]): Non-Toxic
Activity [18]: Not Active
Activity [19]: Not Active
Activity (BJ): Non-Toxic
